What is called MIC is the lowest concentration found to suppress growth. A higher MIC goes with a need for much substance.

Format in all cases: functional
Assay [1] has as its system Proteus vulgaris. As to the kind of experiment: Antibacterial activity tested against Proteus vulgaris CNUR 5. The essentials: (§1)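 MICs (µg/mL) determined by conventional agar dilution against a panel of eight Gram-negative and five Gram-positive reference strains.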
The subject of assay [2] is Escherichia coli. As to the kind of experiment: Antibacterial activity tested against Escherichia coli ISF 432. The essentials:
as §1

The nature of assay [3]: Geometric mean of antibacterial activity (Gram -ve bacteria) of the compound. The essentials: (§2)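 Geometric means calculated from agar-dilution MICs (µg/mL), taken separately across the five Gram-positive and the eight Gram-negative panel strains.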
Assay [4] deals with Providencia stuartii. As to the kind of experiment: Antibacterial activity tested against Providencia stuartii CNUR 5. The essentials:
as §1

Assay [5] deals with Staphylococcus aureus. As to the kind of experiment: Antibacterial activity against Staphylococcus aureus MPR 5. A digest of the protocol:
as §1

In assay [6] the test system is Staphylococcus epidermidis. As to the kind of experiment: Antibacterial activity tested against Staphylococcus epidermidis CPHL A2. The essentials: as §1
Assay [7] has as its system Staphylococcus aureus. As to the kind of experiment: Antibacterial activity against Staphylococcus aureus ATCC 6538. The essentials: as §1
Assay [8] relates to Pseudomonas aeruginosa. As to the kind of experiment: Antibacterial activity tested against P. ae (Pseudomonas aeruginosa) ATCC 9027. A digest of the protocol:
as §1

The subject of assay [9] is Staphylococcus epidermidis. As to the kind of experiment: Antibacterial activity tested against Staphylococcus epidermidis HCF Berset C. A digest of the protocol: as §1
The test system of assay [10] is Klebsiella pneumoniae. As to the kind of experiment: Antibacterial activity tested against Klebsiella pneumoniae (Klebsiella pneumoniae) ATCC 10031. A digest of the protocol: as §1
In assay [11] the test system is Escherichia coli. As to the kind of experiment: Antibacterial activity tested against Escherichia coli ATCC 8739. The essentials:
as §1

Assay [12] deals with Enterobacter cloacae. As to the kind of experiment: Antibacterial activity tested against Enterobacter cloacae OMNFI 174.
For assay [13], the system named is Bacteria. As to the kind of experiment: Geometric mean of antibacterial activity (Gram +ve bacteria) of the compound. The essentials: as §2
Assay [14] deals with Shigella. As to the kind of experiment: Antibacterial activity tested against Shigella enteritidis. A digest of the protocol:
as §1

For assay [15], the system named is Enterococcus faecalis. As to the kind of experiment: Antibacterial activity tested against Streptococcus faecalis LEP Br. A digest of the protocol:
as §1

Each structure is given as a SMILES string. ≈ marks a conversion by molar mass, not a printed value. Bounds are passed on as bounds.

Regarding `Cc1c(N2CCN(C)CC2)c(F)cc2c(=O)c(C(=O)O)cn(C3CC3)c12`, the minimal inhibitory concentration (MIC) is 2 µg/mL (≈ 5.56 µM) in assay [1]; 0.03 µg/mL (≈ 0.0835 µM) in [2]; 2 µg/mL (≈ 5.56 µM) in assay [4]; 0.03 µg/mL (≈ 0.0835 µM) in assay [5]; 0.25 µg/mL (≈ 0.696 µM) in assay [6]; 0.06 µg/mL (≈ 0.167 µM) in [7]. Also, the minimum inhibitory concentration (MIC) in assay [8] turned out to be 2 µg/mL (≈ 5.56 µM); in [9], 0.25 µg/mL (≈ 0.696 µM); in assay [10], 0.03 µg/mL (≈ 0.0835 µM); in assay [11] it was 0.03 µg/mL (≈ 0.0835 µM); in assay [12] it was 0.03 µg/mL (≈ 0.0835 µM); in assay [14], 0.03 µg/mL (≈ 0.0835 µM). In [15], this molecule came in with a minimum inhibitory concentration (MIC) of 1 µg/mL (≈ 2.78 µM). The Geometric mean worked out at 0.145 in assay [3] and 0.162 in [13].
As to `CC1CN(c2cc3c(cc2N)c(=O)c(C(=O)O)cn3C2CC2)CC(C)(C)N1` (stereo not given), the MIC came to 64 µg/mL (≈ 173 µM) in assay [1]; 0.03 µg/mL (≈ 0.081 µM) in assay [2]; 4 µg/mL (≈ 10.8 µM) in assay [4]; 8 µg/mL (≈ 21.6 µM) in assay [5]; 2 µg/mL (≈ 5.4 µM) in [6]; 8 µg/mL (≈ 21.6 µM) in [7]. Also, the MIC worked out at 2 µg/mL (≈ 5.4 µM) in [8]; 4 µg/mL (≈ 10.8 µM) in assay [9]; 0.03 µg/mL (≈ 0.081 µM) in assay [10]; 0.03 µg/mL (≈ 0.081 µM) in assay [11]; 0.5 µg/mL (≈ 1.35 µM) in assay [12]; 0.25 µg/mL (≈ 0.675 µM) in [14]. The molecule further returned an MIC in assay [15] of 32 µg/mL (≈ 86.4 µM). In addition, the Geometric mean in assay [3] amounted to 0.451; in assay [13], 6.964.
`Nc1cc2c(=O)c(C(=O)O)cn(C3CC3)c2cc1N1CCCC1`: the minimum inhibitory concentration (MIC) in assay [1] was determined as 128 µg/mL (≈ 408 µM); in [2] it was 0.25 µg/mL (≈ 0.798 µM); in [4] it was 128 µg/mL (≈ 408 µM); in assay [5], 128 µg/mL (≈ 408 µM); in [6], 128 µg/mL (≈ 408 µM); in assay [7], 128 µg/mL (≈ 408 µM). In addition, the minimum inhibitory concentration (MIC) in assay [8] came to 128 µg/mL (≈ 408 µM); in [9] it was 128 µg/mL (≈ 408 µM); in assay [10], 0.25 µg/mL (≈ 0.798 µM); in assay [11], 0.25 µg/mL (≈ 0.798 µM); in assay [12] it was 8 µg/mL (≈ 25.5 µM); in [14], 16 µg/mL (≈ 51.1 µM). Also, the lowest concentration to inhibit growth in assay [15] (MIC) was 128 µg/mL (≈ 408 µM). Moreover, the Geometric mean in assay [3] is 6.73; in [13], 128.
`Cc1c(N2CCNCC2)c(N)cc2c(=O)c(C(=O)O)cn(C3CC3)c12`: the minimal inhibitory concentration (MIC) was found to be 4 µg/mL (≈ 11.7 µM) in [1]; 0.03 µg/mL (≈ 0.0876 µM) in [2]; 2 µg/mL (≈ 5.84 µM) in [4]; 4 µg/mL (≈ 11.7 µM) in assay [5]; 4 µg/mL (≈ 11.7 µM) in assay [6]; 2 µg/mL (≈ 5.84 µM) in [7]. For the same molecule, the minimum inhibitory concentration (MIC) in [8] was determined as 1 µg/mL (≈ 2.92 µM); in assay [9], 8 µg/mL (≈ 23.4 µM); in assay [10], 0.03 µg/mL (≈ 0.0876 µM); in [11], 0.03 µg/mL (≈ 0.0876 µM); in assay [12], 0.06 µg/mL (≈ 0.175 µM); in assay [14], 0.03 µg/mL (≈ 0.0876 µM). In assay [15], inhibition of growth (MIC) required 16 µg/mL (≈ 46.7 µM). For the same molecule, the Geometric mean turned out to be 0.158 in [3] and 5.28 in [13].
Turning to `Cc1c(N2CCCC2)c(N)cc2c(=O)c(C(=O)O)cn(C3CC3)c12`, the minimal inhibitory concentration (MIC) in [1] was > 128 µg/mL; in [2], 1 µg/mL (≈ 3.05 µM); in assay [4], 64 µg/mL (≈ 195 µM); in [5], 4 µg/mL (≈ 12.2 µM); in assay [6], 16 µg/mL (≈ 48.9 µM); in assay [7] it was 4 µg/mL (≈ 12.2 µM). Also, the minimum inhibitory concentration (MIC) was > 128 µg/mL in [8]; 16 µg/mL (≈ 48.9 µM) in assay [9]; 0.5 µg/mL (≈ 1.53 µM) in [10]; 32 µg/mL (≈ 97.7 µM) in assay [11]; 64 µg/mL (≈ 195 µM) in assay [12]; 64 µg/mL (≈ 195 µM) in assay [14]. This molecule also yielded a minimal inhibitory concentration (MIC) in assay [15] of 64 µg/mL (≈ 195 µM). Also, the results for the Geometric mean in assay [3] and in [13] were 22.627 and 12.12, respectively.
Take `CN1CCN(c2c(N)cc3c(=O)c(C(=O)O)cn(C4CC4)c3c2F)CC1`: the MIC in assay [1] was 32 µg/mL (≈ 88.8 µM); in assay [2], 0.06 µg/mL (≈ 0.166 µM); in [4], 4 µg/mL (≈ 11.1 µM); in assay [5], 4 µg/mL (≈ 11.1 µM); in assay [6], 4 µg/mL (≈ 11.1 µM); in assay [7], 4 µg/mL (≈ 11.1 µM). The minimum inhibitory concentration (MIC) was 2 µg/mL (≈ 5.55 µM) in assay [8]; 8 µg/mL (≈ 22.2 µM) in assay [9]; 0.06 µg/mL (≈ 0.166 µM) in assay [10]; 1 µg/mL (≈ 2.77 µM) in [11]; 0.25 µg/mL (≈ 0.694 µM) in [12]; 0.25 µg/mL (≈ 0.694 µM) in assay [14]. In assay [15], the MIC is 64 µg/mL (≈ 178 µM). Further, the results for the Geometric mean in assay [3] and in assay [13] were 0.699 and 8, respectively.
Take `Cc1c(N2CCNC(C)C2)c(N)cc2c(=O)c(C(=O)O)cn(C3CC3)c12` (stereo not given): the minimum inhibitory concentration (MIC) worked out at 4 µg/mL (≈ 11.2 µM) in assay [1]; 0.03 µg/mL (≈ 0.0842 µM) in assay [2]; 2 µg/mL (≈ 5.61 µM) in [4]; 1 µg/mL (≈ 2.81 µM) in assay [5]; 1 µg/mL (≈ 2.81 µM) in assay [6]; 1 µg/mL (≈ 2.81 µM) in [7]. Besides, the MIC in assay [8] worked out at 1 µg/mL (≈ 2.81 µM); in [9], 1 µg/mL (≈ 2.81 µM); in [10] it was 0.03 µg/mL (≈ 0.0842 µM); in assay [11], 0.125 µg/mL (≈ 0.351 µM); in assay [12], 0.125 µg/mL (≈ 0.351 µM); in assay [14], 0.06 µg/mL (≈ 0.168 µM). It took 4 µg/mL (≈ 11.2 µM) to inhibit growth in [15] (MIC). For the same molecule, the Geometric mean in [3] was 0.225; in assay [13] it was 1.319.
